Active and inactive are the calls of the source. No cut-off for these calls is given here.
Key:
MDA-MB-231 [1] = experiment: Induction of apoptosis in human MDA-MB-231 cells assessed as early apoptotic cells at 10 uM after 48 hrs by Annexin V-FITC/propidium iodide staining based flow cytometry (reference value: 1.85%); type: functional
MCF7 [2] = experiment: Antiproliferative activity against human MCF7 cells after 72 hrs by MTT assay; type: functional, cell-based
How it was run: (§1)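 MTT proliferation assay. Cells were seeded at 1 × 10^4 per well and exposed to DMSO or compound at 0.1, 0.33, 1.0, 3.3 and 10 μM for 72 h. MTT reagent was added, and OD at 560 nm was read after 1 h at 37°C. Each concentration was tested in quadruplicate wells.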

MDA-MB-231 [3] = experiment: Downregulation of NF-kB p65 protein expression in human MDA-MB-231 cells after 48 hrs by Western blot analysis; type: functional, cell-based
How it was run: (§2)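 MDA-MB-231 cells were exposed to DMSO or compound at several concentrations for 48 h, then lysed. Protein was measured by Bradford with a BSA standard. 40 μg total protein was run on SDS-PAGE and transferred to nitrocellulose, then blocked with 5% milk. Primary antibodies were applied overnight: Bcl-2 1:200, cleaved PARP 1:500, NF-κB 1:1000, Bax 1:1000, β-actin 1:2000. Detection was by ECL.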

MDA-MB-231 [4] = experiment: Induction of apoptosis in human MDA-MB-231 cells assessed as dead cells at 1 uM after 48 hrs by Annexin V-FITC/propidium iodide staining based flow cytometry (reference value: 1.5%); type: functional
MDA-MB-231 [5] = experiment: Inhibition of colony formation in human MDA-MB-231 cells after 2 weeks by crystal violet staining based assay; type: functional, cell-based
How it was run: (§3)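 Cells were seeded at 600 per well (MDA-MB-231) or 800 per well (MDA-MB-468, SK-BR3, MCF-7). After 24 h they were exposed to 1, 5, 10, 15 or 20 μM, or DMSO, with medium plus compound renewed every 72 h for 2 weeks. Wells were PBS-washed, stained with 0.01% crystal violet for 10 min, washed, dried and photographed.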

MCF7 [6] = experiment: Inhibition of colony formation in human MCF7 cells after 2 weeks by crystal violet staining based assay; type: functional, cell-based; how it was run: as §3
MDA-MB-231 [7] = experiment: Induction of apoptosis in human MDA-MB-231 cells assessed as live cells at 10 uM after 48 hrs by Annexin V-FITC/propidium iodide staining based flow cytometry (reference value: 90.35%); type: functional
MDA-MB-468 [8] = experiment: Inhibition of colony formation in human MDA-MB-468 cells after 2 weeks by crystal violet staining based assay; type: functional, cell-based; how it was run: as §3
MDA-MB-231 [9] = experiment: Induction of apoptosis in human MDA-MB-231 cells assessed as live cells at 20 uM after 48 hrs by Annexin V-FITC/propidium iodide staining based flow cytometry (reference value: 90.35%); type: functional
MDA-MB-231 [10] = experiment: Induction of apoptosis in human MDA-MB-231 cells assessed as early apoptotic cells at 15 uM after 48 hrs by Annexin V-FITC/propidium iodide staining based flow cytometry (reference value: 1.85%); type: functional
MDA-MB-231 [11] = experiment: Induction of apoptosis in human MDA-MB-231 cells assessed as early apoptotic cells at 5 uM after 48 hrs by Annexin V-FITC/propidium iodide staining based flow cytometry (reference value: 1.85%); type: functional
MDA-MB-231 [12] = experiment: Induction of apoptosis in human MDA-MB-231 cells assessed as late apoptotic cells at 15 uM after 48 hrs by Annexin V-FITC/propidium iodide staining based flow cytometry (reference value: 6.3%); type: functional
MDA-MB-231 [13] = experiment: Induction of apoptosis in human MDA-MB-231 cells assessed as late apoptotic cells at 1 uM after 48 hrs by Annexin V-FITC/propidium iodide staining based flow cytometry (reference value: 6.3%); type: functional
[14] = Glutathione reactivity in pH 7.4 deuterated phosphate buffer assessed as reaction half life at 10 mg up to 120 mins in presence of 1.5 to 2 equiv of GSH by 1H NMR analysis; type: physicochemical; settings: pH 7.4, 2 h
How it was run: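 Glutathione (1.5–2 equiv) was incubated with compound at 37°C in DMSO-d6 mixed with sodium phosphate buffer in D2O, pH 7.4. Reactivity was monitored by 1H NMR.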

MDA-MB-231 [15] = experiment: Induction of apoptosis in human MDA-MB-231 cells assessed as dead cells at 10 uM after 48 hrs by Annexin V-FITC/propidium iodide staining based flow cytometry (reference value: 1.5%); type: functional
MDA-MB-231 [16] = experiment: Antitumor activity against human MDA-MB-231 cells xenografted in nude mouse assessed as tumor growth inhibition at 10 to 15 mg/kg, ip daily for 10 days; type: functional, organism-based
How it was run: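 Orthotopic model: female nude mice, 6–8 weeks old. MDA-MB-231 cells (1.0 × 10^6 in PBS) were injected into the no. 3 mammary fat pad, and mice were randomized into 4 groups. Once tumors reached 80–100 mm3, mice received 10 or 15 mg/kg daily by intraperitoneal injection in DMSO vehicle. Tumor volume (0.5 × L × W2) and body weight were measured daily. Mean ± SEM.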

MDA-MB-231 [17] = experiment: Antiproliferative activity against human MDA-MB-231 cells after 72 hrs by MTT assay; type: functional, cell-based; how it was run: as §1
MDA-MB-231 [18] = experiment: Induction of apoptosis in human MDA-MB-231 cells assessed as upregulation of cleaved PARP after 48 hrs by Western blot analysis; type: functional, cell-based; how it was run: as §2
MCF-10A = experiment: Antiproliferative activity against human MCF10A cells up to 100 uM after 48 hrs by MTT assay
MDA-MB-231 [19] = experiment: Induction of apoptosis in human MDA-MB-231 cells assessed as live cells at 1 uM after 48 hrs by Annexin V-FITC/propidium iodide staining based flow cytometry (reference value: 90.35%); type: functional
MDA-MB-468 [20] = experiment: Antiproliferative activity against human MDA-MB-468 cells after 72 hrs by MTT assay; type: functional, cell-based; how it was run: as §1
MDA-MB-231 [21] = experiment: Induction of apoptosis in human MDA-MB-231 cells assessed as late apoptotic cells at 20 uM after 48 hrs by Annexin V-FITC/propidium iodide staining based flow cytometry (reference value: 6.3%); type: functional
MDA-MB-231 [22] = experiment: Induction of apoptosis in human MDA-MB-231 cells assessed as early apoptotic cells at 1 uM after 48 hrs by Annexin V-FITC/propidium iodide staining based flow cytometry (reference value: 1.85%); type: functional
MDA-MB-231 [23] = experiment: Induction of apoptosis in human MDA-MB-231 cells assessed as live cells at 15 uM after 48 hrs by Annexin V-FITC/propidium iodide staining based flow cytometry (reference value: 90.35%); type: functional
SK-BR-3 [24] = experiment: Inhibition of colony formation in human SK-BR-3 cells after 2 weeks by crystal violet staining based assay; type: functional, cell-based; how it was run: as §3
SK-BR-3 [25] = experiment: Antiproliferative activity against human SK-BR-3 cells after 72 hrs by MTT assay; type: functional, cell-based; how it was run: as §1
MDA-MB-231 [26] = experiment: Induction of apoptosis in human MDA-MB-231 cells assessed as late apoptotic cells at 5 uM after 48 hrs by Annexin V-FITC/propidium iodide staining based flow cytometry (reference value: 6.3%); type: functional
MDA-MB-231 [27] = experiment: Induction of apoptosis in human MDA-MB-231 cells assessed as late apoptotic cells at 10 uM after 48 hrs by Annexin V-FITC/propidium iodide staining based flow cytometry (reference value: 6.3%); type: functional
MDA-MB-231 [28] = experiment: Induction of apoptosis in human MDA-MB-231 cells assessed as dead cells at 20 uM after 48 hrs by Annexin V-FITC/propidium iodide staining based flow cytometry (reference value: 1.5%); type: functional
MDA-MB-231 [29] = experiment: Induction of apoptosis in human MDA-MB-231 cells after 48 hrs by Annexin V-FITC/propidium iodide staining based flow cytometry; type: functional, cell-based
MDA-MB-231 [30] = experiment: Induction of apoptosis in human MDA-MB-231 cells assessed as early apoptotic cells at 20 uM after 48 hrs by Annexin V-FITC/propidium iodide staining based flow cytometry (reference value: 1.85%); type: functional
MDA-MB-231 [31] = experiment: Induction of apoptosis in human MDA-MB-231 cells assessed as live cells at 5 uM after 48 hrs by Annexin V-FITC/propidium iodide staining based flow cytometry (reference value: 90.35%); type: functional
MDA-MB-231 [32] = experiment: Induction of apoptosis in human MDA-MB-231 cells assessed as reduction in Bcl2 to Bax ratio at 1 to 20 uM after 48 hrs by Western blot analysis; type: functional, cell-based; how it was run: as §2
[33] = Glutathione reactivity in pH 7.4 deuterated phosphate buffer assessed as GSH adduct formation at 10 mg after 1 hr in presence of 1.5 to 2 equiv of GSH by HRMS analysis
MDA-MB-231 [34] = experiment: Induction of apoptosis in human MDA-MB-231 cells assessed as dead cells at 5 uM after 48 hrs by Annexin V-FITC/propidium iodide staining based flow cytometry (reference value: 1.5%); type: functional

In the case of C=CC(=O)N1CC12C(=O)[C@@]13[C@@H]4OC(C)(C)O[C@@]15OC[C@@]1([C@H]([C@@H]5O)C(C)(C)CC[C@@H]1O)[C@@H]3CC[C@H]42 (some centres not stated), the Activity (MDA-MB-231 [1]) is reported as 5.45%, the Activity (MCF7 [2]) is reported as “Dose-dependent effect” and the IC50 (MCF7 [2]; MCF7, 72 h) is reported as 9.39 µM. For the same compound, the Activity (MDA-MB-231 [3]) was “Dose-dependent effect”, the Activity (MDA-MB-231 [4]) was 1.95% and the inhibition (MDA-MB-231 [5]) was “Active”. For the same compound, the inhibition (MCF7 [6]) was “Active”, the Activity (MDA-MB-231 [7]) was 79.05% and the inhibition (MDA-MB-468 [8]) was “Active”. The Activity (MDA-MB-231 [9]) was 50.35%, the Activity (MDA-MB-231 [10]) was 5.2% and the Activity (MDA-MB-231 [11]) was 3.6%. It also gave an Activity (MDA-MB-231 [12]) of 21.6%, an Activity (MDA-MB-231 [13]) of 6.05% and a t1/2 [14] of 30 to 60 min. For the same compound, the Activity (MDA-MB-231 [15]) was 2.75%, the TGI (MDA-MB-231 [16]) was “Active” and the Activity (MDA-MB-231 [17]) was “Dose-dependent effect”. For the same compound, the IC50 (MDA-MB-231 [17]; MDA-MB-231, 72 h) was 8.32 µM, the Activity (MDA-MB-231 [18]) was “Dose-dependent effect” and the Activity (MCF-10A) was “Non-Toxic”. For the same compound, the Activity (MDA-MB-231 [19]) was 89.5%, the Activity (MDA-MB-468 [20]) was “Dose-dependent effect” and the Activity (MDA-MB-231 [21]) was 44.65%. For the same compound, the Activity (MDA-MB-231 [22]) was 2.5%, the Activity (MDA-MB-231 [23]) was 70.25% and the inhibition (SK-BR-3 [24]) was “Active”. For the same compound, the Activity (SK-BR-3 [25]) was “Dose-dependent effect”, the Activity (MDA-MB-231 [26]) was 6.7% and the Activity (MDA-MB-231 [27]) was 12.75%. The Activity (MDA-MB-231 [28]) was 2.05%, the Activity (MDA-MB-231 [29]) was “Dose-dependent effect” and the Activity (MDA-MB-231 [30]) was 2.95%. For the same compound, the Activity (MDA-MB-231 [31]) was 87.95%, the Activity (MDA-MB-231 [32]) was “Active” and the Drug metabolism [33] was “Metabolite detected”. It also gave an Activity (MDA-MB-231 [34]) of 1.75%.
